Assay results taken from ChEMBL document CHEMBL1132381, “Pyrrolidine-3-carboxylic acids as endothelin antagonists. 4. Side chain conformational restriction leads to ET(B) selectivity” (J Med Chem, 1999).

How the values were obtained:
Endothelin-1 receptor = molecular target: T1, Endothelin-1 receptor (Homo sapiens, UniProt P25101); assay: Binding affinity towards human Endothelin A receptor (hET -A)
T1 sequence (P25101 whole entry): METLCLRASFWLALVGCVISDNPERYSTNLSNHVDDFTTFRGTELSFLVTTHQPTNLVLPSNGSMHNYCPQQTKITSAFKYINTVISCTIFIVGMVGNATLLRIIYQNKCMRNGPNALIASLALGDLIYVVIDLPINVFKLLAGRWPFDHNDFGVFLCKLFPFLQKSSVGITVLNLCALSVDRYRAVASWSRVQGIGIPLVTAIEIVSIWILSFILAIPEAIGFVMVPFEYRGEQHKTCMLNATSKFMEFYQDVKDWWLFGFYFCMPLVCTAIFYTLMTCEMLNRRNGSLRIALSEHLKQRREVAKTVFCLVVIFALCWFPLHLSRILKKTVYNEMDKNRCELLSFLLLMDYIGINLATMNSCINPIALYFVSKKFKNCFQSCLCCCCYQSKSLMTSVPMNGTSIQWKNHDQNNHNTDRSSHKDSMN

[1] = molecular target: T2, Endothelin receptor type B (Homo sapiens, UniProt P24530); assay: Binding affinity towards human Endothelin B receptor (hET -B)
T2 sequence (P24530 whole entry): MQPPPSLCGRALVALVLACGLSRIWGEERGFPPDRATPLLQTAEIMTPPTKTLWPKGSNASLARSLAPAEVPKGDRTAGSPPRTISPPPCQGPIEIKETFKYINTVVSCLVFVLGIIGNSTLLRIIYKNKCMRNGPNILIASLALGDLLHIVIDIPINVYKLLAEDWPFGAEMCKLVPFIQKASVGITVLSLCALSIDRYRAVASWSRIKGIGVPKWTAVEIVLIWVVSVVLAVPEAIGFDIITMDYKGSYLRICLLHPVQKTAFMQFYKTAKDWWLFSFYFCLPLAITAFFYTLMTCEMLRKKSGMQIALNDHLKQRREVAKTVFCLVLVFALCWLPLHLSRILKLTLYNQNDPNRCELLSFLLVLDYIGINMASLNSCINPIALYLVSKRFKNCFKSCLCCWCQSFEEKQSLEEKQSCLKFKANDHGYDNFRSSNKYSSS

[2] = molecular target: Endothelin receptor, ET-A/ET-B (Homo sapiens) (UniProt P24530+P25101); assay: Ratio of binding affinity towards hETA to hETB; type: protein assay
Outline: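 Ratio of IC50 values from two CHO membrane binding assays. Both run 3 h at 25 °C over 11 concentrations, 10^-10 to 10^-5 M, in duplicate, with at least 2 determinations each.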

Rattus norvegicus [3] = assay: Oral bioavailability in rat
[4] = Compound was evaluated for the biological half-life when administered through intravenous route; type: ADME, organism-based; conditions: in vivo
[5] = Compound was evaluated for area under curve when administered through oral route to rat; conditions: in vivo
CHO = assay: Antagonistic activity was measured by ET receptor mediated hydrolysis of inositol phosphates; type: functional, cell-based; conditions: Cricetulus griseus
Outline: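 Inositol phosphate hydrolysis in human ETB-transfected CHO cells. Confluent cells labeled with 5 μCi/well [3H]myoinositol, then held 60 min at 37 °C in HEPES saline buffer with protease inhibitors and 10 mM LiCl. Compounds added, then 1 nM ET-1 challenge for 30 min at 37 °C. Total inositol phosphates measured; agonist activity assessed in the same run.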

[6] = Oral bioavailability in rat; conditions: in vivo
[7] = Compound was evaluated for area under curve when administered through oral route in rat; conditions: in vivo
Rattus norvegicus [8] = organism: Rattus norvegicus; assay: Clearance role of ET-B evaluated in terms of increase in circulating levels of ET-1 in rats; type: functional
Rattus norvegicus [9] = organism: Rattus norvegicus; assay: Clearance role of ET-B evaluated in terms of increase in mean arterial pressure (MAP) in rats; type: functional, Artery
[10] = Oral bioavailability in rat; conditions: in vivo; remark: listed apart in the source

| Structure (SMILES) | IC50 (Endothelin-1 receptor) [nM] | IC50 [1] [nM] | Ratio [2] | also measured |
| --- | --- | --- | --- | --- |
| COc1ccc([C@H]2[C@H](C(=O)O)[C@@H](c3ccc4c(c3)OCO4)CN2CC(=O)Nc2ccc(C)c(C)c2)cc1 | 50 | 830 | 0.06 | – |
| CCCc1cccc(CC)c1NC(=O)CN1C[C@H](c2ccc3c(c2)OCO3)[C@@H](C(=O)O)[C@@H]1c1ccc(OC)cc1 | 15 | 82 | 0.2 | – |
| CCc1cccc(OC)c1NC(=O)CN1C[C@H](c2ccc3c(c2)OCO3)[C@@H](C(=O)O)[C@@H]1c1ccc(OC)cc1 | 200 | 5.8 | 34 | – |
| CCc1cccc(CC)c1NC(=O)CN1C[C@H](c2ccc3c(c2)OCO3)[C@@H](C(=O)O)[C@@H]1c1ccc(OC)cc1 (stereo in doubt; 19) [listing 1 of 2 here] | 45 | 1.4 | – | – |
| CCCc1cccc(CCC)c1NC(=O)CN1C[C@H](c2ccc3c(c2)OCO3)[C@@H](C(=O)O)[C@@H]1c1ccc(OC)cc1 | 12 | 460 | 0.03 | – |
| CCc1cccc(C)c1NC(=O)CN1C[C@H](c2ccc3c(c2)OCO3)[C@@H](C(=O)O)[C@@H]1c1ccc(OC)cc1 | 15 | 4 | 4 | – |
| CCc1cccc(CC)c1NC(=O)CN1C[C@H](c2ccc3c(c2)OCO3)[C@@H](C(=O)O)[C@@H]1c1ccc(OCCOC)cc1 (stereo in doubt; 39) [listing 1 of 2 here] | – | – | 4400 | bioavailability (Rattus norvegicus [3]): 9% |
| COc1ccc([C@H]2[C@H](C(=O)O)[C@@H](c3ccc4c(c3)OCO4)CN2CC(=O)Nc2cccc(C)c2C)cc1 | 16 | 81 | 0.2 | – |
| COc1ccc([C@H]2[C@H](C(=O)O)[C@@H](c3ccc4c(c3)OCO4)CN2CC(=O)Nc2c(C)cccc2C)cc1 | 33 | 16 | 2 | – |
| CCOc1ccc([C@H]2[C@H](C(=O)O)[C@@H](c3ccc4c(c3)OCO4)CN2CC(=O)Nc2c(CC)cccc2CC)cc1 (stereo in doubt; 31) [listing 1 of 2 here] | – | – | 250 | – |
| CCc1cc(CC)c(NC(=O)CN2C[C@H](c3ccc4c(c3)OCO4)[C@@H](C(=O)O)[C@@H]2c2ccc(OC)cc2)c(CC)c1 | 10 | 1.5 | 7 | – |
| COc1ccc([C@H]2[C@H](C(=O)O)[C@@H](c3ccc4c(c3)OCO4)CN2CC(=O)Nc2ccc(C)cc2C)cc1 | 25 | 74 | 0.3 | – |
| COc1ccc([C@H]2[C@H](C(=O)O)[C@@H](c3ccc4c(c3)OCO4)CN2CC(=O)Nc2c(OC)cccc2OC)cc1 | 16 | 57 | 0.3 | – |
| CCCOc1ccc([C@H]2[C@H](C(=O)O)[C@@H](c3ccc4c(c3)OCO4)CN2CC(=O)Nc2c(CC)cccc2CC)cc1 (stereo in doubt; 38) | – | – | 1300 | – |
| CCc1cccc(CC)c1NC(=O)CN1C[C@H](c2ccc3c(c2)OCO3)[C@@H](C(=O)O)[C@@H]1c1ccc(OCCOC)cc1 (stereo in doubt; 34) [listing 1 of 2 here] | 4200 | 1.1 | – | – |
| CCc1cc(F)cc(CC)c1NC(=O)CN1C[C@H](c2ccc3c(c2)OCO3)[C@@H](C(=O)O)[C@@H]1c1ccc(OC)cc1 | 22 | 0.8 | 24 | – |
| CCc1cccc(CC)c1NC(=O)CN1C[C@H](c2ccc3c(c2)OCO3)[C@@H](C(=O)O)[C@@H]1c1ccc(CCOC)cc1 | 11000 | 3.8 | 3000 | – |
| CCCOc1ccc([C@H]2[C@H](C(=O)O)[C@@H](c3ccc4c(c3)OCO4)CN2CC(=O)Nc2c(CC)cccc2CC)cc1 (stereo in doubt; 32) [A-192621] | 9900 | 12 | – | – |

| Structure (SMILES) | IC50 (Endothelin-1 receptor) [nM] | IC50 [1] [nM] | Ratio [2] | also measured |
| --- | --- | --- | --- | --- |
| CCc1cccc(CC)c1NC(=O)CN1C[C@H](c2ccc3c(c2)OCO3)[C@@H](C(=O)O)[C@@H]1c1ccc(OCCOC)cc1 (stereo in doubt; 39) [listing 2 of 2 here] | 3700 | 0.85 | – | half-life [4]: 156 min; AUC [5]: 650 ng·h/mL |
| CCc1cccc(CC)c1NC(=O)CN1C[C@H](c2ccc3c(c2)OCO3)[C@@H](C(=O)O)[C@@H]1c1ccc(OC)cc1 (stereo in doubt; 36) [listing 1 of 2 here] | – | – | 330 | – |
| CCOc1ccc([C@H]2[C@H](C(=O)O)[C@@H](c3ccc4c(c3)OCO4)CN2CC(=O)Nc2c(CC)cccc2CC)cc1 (stereo in doubt; 37) [listing 1 of 2 here] | – | – | 280 | – |
| CCOc1ccc([C@H]2[C@H](C(=O)O)[C@@H](c3ccc4c(c3)OCO4)CN2CC(=O)Nc2c(CC)cccc2CC)cc1 (stereo in doubt; 37) [listing 2 of 2 here] | 340 | 1.2 | – | half-life [4]: 186 min; IC50 (CHO): 7.9 nM; AUC [5]: 3400 ng·h/mL; bioavailability [6]: 37% |
| COc1ccc([C@H]2[C@H](C(=O)O)[C@@H](c3ccc4c(c3)OCO4)CN2CC(=O)Nc2c(C)cccc2C(C)C)cc1 | 100 | 20 | 5 | – |
| CCc1cccc(CC)c1NC(=O)CN1C[C@H](c2ccc3c(c2)OCO3)[C@@H](C(=O)O)[C@@H]1c1ccc(OCCOC)cc1 (stereo in doubt; 34) [listing 2 of 2 here] | – | – | 4000 | – |
| CCc1cccc(CC)c1NC(=O)CN1C[C@H](c2ccc3c(c2)OCO3)[C@@H](C(=O)O)[C@@H]1c1ccc(OC)cc1 (stereo in doubt; 19) [listing 2 of 2 here] | – | – | 32 | – |
| COc1ccc([C@H]2[C@H](C(=O)O)[C@@H](c3ccc4c(c3)OCO4)CN2CC(=O)Nc2cc(C)cc(C)c2)cc1 | 160 | 2700 | 0.06 | – |
| CCc1cccc(CC)c1NC(=O)CN1C[C@H](c2ccc3c(c2)OCO3)[C@@H](C(=O)O)[C@@H]1c1ccc(OC(C)C)cc1 | 1500 | 6.9 | 220 | – |
| CCc1cccc(CC)c1NC(=O)CN1C[C@H](c2ccc3c(c2)OCO3)[C@@H](C(=O)O)[C@@H]1c1ccc(OC)cc1 (stereo in doubt; 36) [listing 2 of 2 here] | 89 | 0.27 | – | half-life [4]: 384 min; AUC [7]: 3900 ng·h/mL; bioavailability [6]: 49% |
| CCc1cc(C(=O)O)cc(CC)c1NC(=O)CN1C[C@H](c2ccc3c(c2)OCO3)[C@@H](C(=O)O)[C@@H]1c1ccc(OC)cc1 | 840 | 44 | 19 | – |
| CCCOc1ccc([C@H]2[C@H](C(=O)O)[C@@H](c3ccc4c(c3)OCO4)CN2CC(=O)Nc2c(CC)cccc2CC)cc1 (stereo in doubt; 32) | – | – | 820 | – |
| COc1ccc([C@H]2[C@H](C(=O)O)[C@@H](c3ccc4c(c3)OCO4)CN2CC(=O)Nc2c(C(C)C)cccc2C(C)C)cc1 | 920 | 26 | 35 | – |
| COc1ccc([C@H]2[C@H](C(=O)O)[C@@H](c3ccc4c(c3)OCO4)CN2CC(=O)Nc2cc(C)ccc2C)cc1 | 33 | 82 | 0.4 | – |
| CCCOc1ccc([C@H]2[C@H](C(=O)O)[C@@H](c3ccc4c(c3)OCO4)CN2CC(=O)Nc2c(CC)cccc2CC)cc1 (stereo in doubt; 38) [A-192621] | 8200 | 6.4 | – | half-life [4]: 300 min; ET-1 level (Rattus norvegicus [8]): 19 pg/mL; IC50 (CHO): 0.65 nM; MAP (Rattus norvegicus [9]): 150 mmHg; AUC [5]: 2500 ng·h/mL; bioavailability [10]: 35% |
| CCc1cccc(CC)c1N(C)C(=O)CN1C[C@H](c2ccc3c(c2)OCO3)[C@@H](C(=O)O)[C@@H]1c1ccc(OC)cc1 | 190 | 600 | 0.3 | – |
| CCOc1ccc([C@H]2[C@H](C(=O)O)[C@@H](c3ccc4c(c3)OCO4)CN2CC(=O)Nc2c(CC)cccc2CC)cc1 (stereo in doubt; 31) [listing 2 of 2 here] | 910 | 3.6 | – | – |
| COc1ccc([C@H]2[C@H](C(=O)O)[C@@H](c3ccc4c(c3)OCO4)CN2CC(=O)Nc2c(Br)cccc2Br)cc1 | 61 | 10 | 6 | – |
